The values that follow come from ChEMBL document CHEMBL4411332, “Deciphering the Role of Intramolecular Networking in Cholic Acid-Peptide Conjugates on the Lipopolysaccharide Surface in Combating Gram-Negative Bacterial Infections” (J Med Chem, 2019).

In test [1] the test system is Escherichia coli. Put plainly: Antibacterial activity against Escherichia coli by broth dilution assay. In kind it is functional. The gist of the method: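 MIC99 by broth-dilution assay; antibacterial and culture details are in the Supporting Information.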
In test [2] the test system is Escherichia coli. Nature of the test: Antimicrobial activity against compound-pre-treated Escherichia coli by broth dilution assay based drug resistance development assay. In kind it is functional, organism-based. In a few lines:
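E. coli pre-treated with compound, then MIC₉₉ redetermined by broth-dilution assay in four replicates; reported as fold change in MIC₉₉ relative to starting value to assess resistance development.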

Molecules are shown by their SMILES. ≈ marks a conversion by molar mass, not a printed value. Calls of active or inactive are those of the source. The calls are words filed in the database; no cut-off is given here.

For the compound `C[C@H](CCC(=O)OCc1ccccc1)[C@H]1CC[C@H]2[C@@H]3[C@H](OC(=O)CNC(=O)[C@@H](N)Cc4ccc(O)cc4)C[C@@H]4C[C@H](OC(=O)CNC(=O)[C@@H](N)Cc5ccc(O)cc5)CC[C@]4(C)[C@H]3C[C@H](OC(=O)CNC(=O)[C@@H](N)Cc3ccc(O)cc3)[C@]12C`, the MIC99 result in the test with Escherichia coli [1] was “inactive”. `C[C@H](CCC(=O)OCc1ccccc1)[C@H]1CC[C@H]2[C@@H]3[C@H](OC(=O)CNC(=O)[C@@H](N)Cc4ccccc4)C[C@@H]4C[C@H](OC(=O)CNC(=O)[C@@H](N)Cc5ccccc5)CC[C@]4(C)[C@H]3C[C@H](OC(=O)CNC(=O)[C@@H](N)Cc3ccccc3)[C@]12C`: the MIC99 entry with Escherichia coli [1] was “inactive”. For `NC[C@@H]1O[C@H](O[C@H]2[C@@H](O)[C@H](O[C@@H]3[C@@H](O)[C@H](N)C[C@H](N)[C@H]3O[C@H]3O[C@H](CN)[C@@H](O)[C@H](O)[C@H]3N)O[C@@H]2CO)[C@H](N)[C@@H](O)[C@@H]1O`, the outcome in the test with Escherichia coli [2] was inactive. Consider `CSCC[C@H](N)C(=O)NCC(=O)O[C@@H]1CC[C@@]2(C)[C@@H](C1)C[C@@H](OC(=O)CNC(=O)[C@@H](N)CCSC)[C@@H]1[C@@H]2C[C@H](OC(=O)CNC(=O)[C@@H](N)CCSC)[C@]2(C)[C@@H]([C@H](C)CCC(=O)OCc3ccccc3)CC[C@@H]12`, for which the MIC99 in the test with Escherichia coli [1] fell in the range of 8 to 128 µM (≈ 8.51 to 136 µg/mL).

`CC(C)C[C@H](N)C(=O)NCC(=O)O[C@@H]1CC[C@@]2(C)[C@@H](C1)C[C@@H](OC(=O)CNC(=O)[C@@H](N)CC(C)C)[C@@H]1[C@@H]2C[C@H](OC(=O)CNC(=O)[C@@H](N)CC(C)C)[C@]2(C)[C@@H]([C@H](C)CCC(=O)OCc3ccccc3)CC[C@@H]12` displayed an MIC99 in the test on Escherichia coli [1] of 8 to 128 µM (≈ 8.07 to 129 µg/mL).
